Experimental data taken from ChEMBL document CHEMBL1151243, “New cytotoxic oleanane-type triterpenoids from the cones of Liquidamber styraciflua” (2004).

Legend:
Type in all cases: functional
MKN-7 = assay: Cytotoxicity against human MKN7 cells after 48 hrs by SRB assay; details: MKN-7, 48 h
Procedure, shortened: (§1)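 Cells plated at suitable density in RPMI 1640 with 5% fetal bovine serum and left overnight to attach, then exposed to compound for 48 h. Growth measured by sulforhodamine B staining. GI50 (50% growth inhibition) computed from percent-growth values.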

[1] = Cytotoxicity against human HBC4 cells after 48 hrs by SRB assay; details: HBC4, 48 h; procedure, shortened: as §1
[2] = Cytotoxicity against human BSY1 cells after 48 hrs by SRB assay; details: BSY-1, 48 h; procedure, shortened: as §1
MCF7 = assay: Cytotoxicity against human MCF7 cells after 48 hrs by SRB assay; details: MCF7, 48 h; procedure, shortened: as §1
MDA-MB-231 = assay: Cytotoxicity against human MDA-MB-231 cells after 48 hrs by SRB assay; details: MDA-MB-231, 48 h; procedure, shortened: as §1
U-251 = assay: Cytotoxicity against human U251 cells after 48 hrs by SRB assay; details: U-251, 48 h; procedure, shortened: as §1
SF-268 = assay: Cytotoxicity against human SF268 cells after 48 hrs by SRB assay; details: SF-268, 48 h; procedure, shortened: as §1
SF-295 = assay: Cytotoxicity against human SF295 cells after 48 hrs by SRB assay; details: SF-295, 48 h; procedure, shortened: as §1
SF-539 = assay: Cytotoxicity against human SF539 cells after 48 hrs by SRB assay; details: SF-539, 48 h; procedure, shortened: as §1
SNB-75 = assay: Cytotoxicity against human SNB75 cells after 48 hrs by SRB assay; details: SNB-75, 48 h; procedure, shortened: as §1
SNB-78 = assay: Cytotoxicity against human SNB78 cells after 48 hrs by SRB assay; details: SNB-78, 48 h; procedure, shortened: as §1
HCC 2998 = assay: Cytotoxicity against human HCC2998 cells after 48 hrs by SRB assay; details: HCC 2998, 48 h; procedure, shortened: as §1
KM12 = assay: Cytotoxicity against human KM12 cells after 48 hrs by SRB assay; details: KM12, 48 h; procedure, shortened: as §1
HT-29 = assay: Cytotoxicity against human HT-29 cells after 48 hrs by SRB assay; details: HT-29, 48 h; procedure, shortened: as §1
HCT-15 = assay: Cytotoxicity against human HCT15 cells after 48 hrs by SRB assay; details: HCT-15, 48 h; procedure, shortened: as §1
HCT-116 = assay: Cytotoxicity against human HCT116 cells after 48 hrs by SRB assay; details: HCT-116, 48 h; procedure, shortened: as §1
NCI-H23 = assay: Cytotoxicity against human NCI-H23 cells after 48 hrs by SRB assay; details: NCI-H23, 48 h; procedure, shortened: as §1
NCI-H226 = assay: Cytotoxicity against human NCI-H226 cells after 48 hrs by SRB assay; details: NCI-H226, 48 h; procedure, shortened: as §1
NCI-H522 = assay: Cytotoxicity against human NCI-H522 cells after 48 hrs by SRB assay; details: NCI-H522, 48 h; procedure, shortened: as §1
NCI-H460 = assay: Cytotoxicity against human NCI-H460 cells after 48 hrs by SRB assay; details: NCI-H460, 48 h; procedure, shortened: as §1
A549 = assay: Cytotoxicity against human A549 cells after 48 hrs by SRB assay; details: A549, 48 h; procedure, shortened: as §1
DMS-273 = assay: Cytotoxicity against human DMS273 cells after 48 hrs by SRB assay; details: DMS-273, 48 h; procedure, shortened: as §1
DMS-114 = assay: Cytotoxicity against human DMS114 cells after 48 hrs by SRB assay; details: DMS-114, 48 h; procedure, shortened: as §1
LOX IMVI = assay: Cytotoxicity against human LOXIMVI cells after 48 hrs by SRB assay; procedure, shortened: as §1
OVCAR-3 = assay: Cytotoxicity against human OVCAR-3 cells after 48 hrs by SRB assay; details: OVCAR-3, 48 h; procedure, shortened: as §1
OVCAR-4 = assay: Cytotoxicity against human OVCAR4 cells after 48 hrs by SRB assay; details: OVCAR-4, 48 h; procedure, shortened: as §1
OVCAR-5 = assay: Cytotoxicity against human OVCAR5 cells after 48 hrs by SRB assay; details: OVCAR-5, 48 h; procedure, shortened: as §1
OVCAR-8 = assay: Cytotoxicity against human OVCAR8 cells after 48 hrs by SRB assay; details: OVCAR-8, 48 h; procedure, shortened: as §1
SK-OV-3 = assay: Cytotoxicity against human SKOV3 cells after 48 hrs by SRB assay; details: SK-OV-3, 48 h; procedure, shortened: as §1
[3] = Cytotoxicity against human RXF631L cells after 48 hrs by SRB assay; details: RXF 631, 48 h; procedure, shortened: as §1
ACHN = assay: Cytotoxicity against human ACHN cells after 48 hrs by SRB assay; procedure, shortened: as §1
St-4 = assay: Cytotoxicity against human St-4 cells after 48 hrs by SRB assay; details: St-4, 48 h; procedure, shortened: as §1
[4] = Cytotoxicity against human MKN1 cells after 48 hrs by SRB assay; details: MKN-1, 48 h; procedure, shortened: as §1
MKN-28 = assay: Cytotoxicity against human MKN28 cells after 48 hrs by SRB assay; details: MKN-28, 48 h; procedure, shortened: as §1
MKN-45 = assay: Cytotoxicity against human MKN45 cells after 48 hrs by SRB assay; details: MKN-45, 48 h; procedure, shortened: as §1
MKN-74 = assay: Cytotoxicity against human MKN74 cells after 48 hrs by SRB assay; details: MKN-74, 48 h; procedure, shortened: as §1
DU-145 = assay: Cytotoxicity against human DU145 cells after 48 hrs by SRB assay; details: DU-145, 48 h; procedure, shortened: as §1
PC-3 = assay: Cytotoxicity against human PC3 cells after 48 hrs by SRB assay; details: PC-3, 48 h; procedure, shortened: as §1
[5] = Cytotoxicity against human HBC5 cells after 48 hrs by SRB assay; details: HBC5, 48 h; procedure, shortened: as §1

CC(=O)OC[C@]12CC[C@@H](O)C(C)(C)C1CC[C@]1(C)[C@@H]2CC=C2[C@@H]3CC(C)(C)CC[C@]3(C(=O)O)CC[C@]21C (some centres undefined)
GI50 (MKN-7): 6.61 µM
GI50 [1]: 7.94 µM
GI50 [2]: 10.7 µM
GI50 (MCF7): 8.32 µM
GI50 (MDA-MB-231): 19.5 µM
GI50 (U-251): 6.03 µM
GI50 (SF-268): 15.5 µM
GI50 (SF-295): 8.71 µM
GI50 (SF-539): 6.31 µM
GI50 (SNB-75): 15.8 µM
GI50 (SNB-78): 15.8 µM
GI50 (HCC 2998): 28.2 µM
GI50 (KM12): 5.13 µM
GI50 (HT-29): 3.39 µM
GI50 (HCT-15): 6.46 µM
GI50 (HCT-116): 4.57 µM
GI50 (NCI-H23): 8.51 µM
GI50 (NCI-H226): 18.6 µM
GI50 (NCI-H522): 13.8 µM
GI50 (NCI-H460): 13.8 µM
GI50 (A549): 4.27 µM
GI50 (DMS-273): 6.31 µM
GI50 (DMS-114): 13.5 µM
GI50 (LOX IMVI): 11.2 µM
GI50 (OVCAR-3): 11 µM
GI50 (OVCAR-4): 10 µM
GI50 (OVCAR-5): 18.2 µM
GI50 (OVCAR-8): 11.2 µM
GI50 (SK-OV-3): 20.4 µM
GI50 [3]: 11.7 µM
GI50 (ACHN): 5.37 µM
GI50 (St-4): 9.12 µM
GI50 [4]: 11 µM
GI50 (MKN-28): 5.62 µM
GI50 (MKN-45): 17.8 µM
GI50 (MKN-74): 7.76 µM
GI50 (DU-145): 13.2 µM
GI50 (PC-3): 11.5 µM
GI50 [5]: 11 µM
